Here are results for three compounds from PMC6102747 (Molecular Medicine Reports, 2018).

The test system of data set [1] is Cyp3a1. Put plainly: RT-qPCR mRNA expression in small intestine and liver. Type of data set: in vivo, rats. Particulars: KET 75 mg/kg i.g. 7 days, vs control, P<0.001. Background: Quantitative PCR measures a nucleic acid by following its amplification.
Data set [2] concerns Cyp3a2. Described as above. Type of data set: in vivo, rats. To be noted: KET 75 mg/kg i.g. 7 days, vs control, P<0.001.
The conditions of data set [3]: healthy volunteers, cited from earlier work.
In data set [4] the test system is Mdr1. Put plainly: RT-qPCR mRNA expression in small intestine and liver. The class given is in vivo, rats. To be noted: VER 4 mg/kg i.g. 7 days, vs control, P<0.001. Put shortly:
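Rats, 3 per group, dosed once daily for 7 days: phosphate buffer 5 ml/kg i.v., test compound 2.5/5/10 mg/kg i.v. in phosphate buffer, ketoconazole 75 mg/kg i.g. in olive oil, or verapamil 4 mg/kg i.g. in water. Olive oil 5 ml/kg gavaged 30 min after day-7 dose. Killed 24 h post-dose after overnight fast; liver and intestinal mucosa snap-frozen. qPCR: 40 cycles, 58°C annealing; 2−ΔΔCq.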

Data set [5] concerns P-gp. As to the kind of experiment: Western blot protein expression in small intestine and liver. Type of data set: in vivo, rats. Particulars: rat, in vivo. On the technique in general: In western blotting, separated proteins are transferred to a membrane and probed.

Values joined by “and” are separate entries in the source; they are usually repeats but may differ in a detail not shown here. Identical values can stand only once. Like-named read-outs stand apart in the source and are kept apart here.

Turning to `CC(=O)N1CCN(c2ccc(OCC3COC(Cn4ccnc4)(c4ccc(Cl)cc4Cl)O3)cc2)CC1` (stereo not shown) [KET, ketoconazole, reference compound], the “decrease in Cyp3a1 mRNA expression” value in data set [1] (liver) was 78.64%; in data set [1] (small intestine), 78.27%. Besides, the “decrease in Cyp3a2 mRNA expression” value was 87.39% in data set [2] (liver) and 70.09% in data set [2] (small intestine).

Regarding `O=c1c(O)c(-c2ccc(O)c(O)c2)oc2cc(O)cc(O)c12` [quercetin], the “increase in AUC of CsA” value in data set [3] (CsA 30 min following quercetin administration) is 36%; in data set [3] (CsA 3 days following quercetin administration) it was 47%; in data set [3] (co-administration of quercetin (5 mg/kg) and CsA), 18%.

For `COc1ccc(CCN(C)CCCC(C#N)(c2ccc(OC)c(OC)c2)C(C)C)cc1OC` (stereo not shown) [VER, verapamil, reference compound], the entries for the “decrease in Mdr1 mRNA expression” value in data set [4] (liver) and in data set [4] (small intestine) were 84.33% and 65.32%, respectively. The “decrease in P-gp protein expression” value in data set [5] was 85.02% and 84.54%.
